Experiment [1] can be described thus: nonspecific flux increase, KCNQ1-free cells – parental CHO cells, counter-screen for KCNQ1 potentiator project (AID 493006;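 active = duplicate-averaged activation above buffer control mean plus 5 SD of those controls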;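 for activation: fluorescence ratio of max minus min over baseline after K+ and Tl+ depolarization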). Conditions: parental CHO-K1 cells, FluxOR thallium flux, at 10 µM; active compounds read high. In a few lines:
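Assay system: parental CHO-K1 cells lacking KCNQ1, loaded with FluxOR thallium dye; timing: dye 90 min RT, compound 20 min RT; signal: kinetic thallium-flux fluorescence; repeats: duplicate wells per compound, percent values averaged; benchmarks: buffer and R-L3 controls; reagent: Potassium/thallium depolarization pulse; read-out: fluorescence change ratio scaled 0% buffer, 100% R-L3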
Background: A counterscreen serves to expose hits that act by an unwanted route or on another target.

Experiment [2] concerns the target Potassium voltage-gated channel subfamily KQT member 1 (Homo sapiens) (UniProt P51787). Briefly: enhancement of KCNQ1 channel thallium flux – FluxOR thallium flux, CHO cells, duplicates, confirmation (AID 493007;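 active = potentiation averaged over duplicate wells exceeding buffer-only control mean by more than 3 SD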;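 for outcome: cells depolarized by a potassium plus thallium sulfate stimulus after compound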). As to conditions: KCNQ1 cell line, FluxOR thallium flux fluorescence, at 10 µM; active compounds read high, % of reference activator effect, buffer zero. Summed up: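 material = CHO cells stably expressing the KCNQ1 potassium channel | repeats = duplicate wells per compound | measure = percent activation between buffer and R-L3 responses | signal = FluxOR thallium-flux fluorescence, kinetic read | schedule = FluxOR dye loading 90 min, compound exposure 20 min, room temperature | control set = buffer and R-L3 controls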

Experiment [3] concerns the target Potassium voltage-gated channel subfamily KQT member 2 (Rattus norvegicus) (UniProt O88943). The experiment can be described thus: KCNQ2 thallium flux enhancement – KCNQ2-CHO-K1 cells, selectivity assay for KCNQ1 potentiator project (AID 493009;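 active = mean duplicate potentiation above the buffer control mean plus 5 SD of buffer wells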;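 note: assay conditions were tuned for KCNQ1 rather than KCNQ2 modulators; signal is max minus min fluorescence divided by baseline after thallium stimulus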). As to conditions: FluxOR thallium flux fluorescence, at 10 µM; active compounds read high, scaled: buffer 0, activator control 100.

Experiment [4] deals with Potassium voltage-gated channel subfamily KQT member 1 (Homo sapiens) (UniProt P51787). Briefly: KCNQ1 activators by electrophysiology – IonWorks patch clamp, KCNQ1-CHO cells, orthogonal assay for KCNQ1 potentiator project, confirmation (AID 493184). As to conditions: automated patch clamp current, at 10 µM; active compounds read high. Summed up:
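Assay system – CHO cells carrying KCNQ1 · Medium – pH 7.4 external bath · Probe or stimulus – depolarizing pulse to +40 mV from -90 mV · Compound dosing – one dose, 10 µM final · Measured by – automated perforated-patch electrophysiology · Measure – % potentiation of steady-state current relative to pre-compound · Repeats – two replicates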
(The patch-clamp technique gives a direct electrical read-out from membranes.)

Values joined by “and” are separate entries in the source; they are usually repeats but may differ in a detail not shown here. Identical values can stand only once. Active and inactive are the calls of the source.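 Rule for the calls, unless noted: active = current rise at least 3 SD above the untreated control mean in each of two repeat wells; inactive = the rest.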

Chain of Potassium voltage-gated channel subfamily KQT member 2 (Rattus norvegicus) (O88943 whole entry, looked up): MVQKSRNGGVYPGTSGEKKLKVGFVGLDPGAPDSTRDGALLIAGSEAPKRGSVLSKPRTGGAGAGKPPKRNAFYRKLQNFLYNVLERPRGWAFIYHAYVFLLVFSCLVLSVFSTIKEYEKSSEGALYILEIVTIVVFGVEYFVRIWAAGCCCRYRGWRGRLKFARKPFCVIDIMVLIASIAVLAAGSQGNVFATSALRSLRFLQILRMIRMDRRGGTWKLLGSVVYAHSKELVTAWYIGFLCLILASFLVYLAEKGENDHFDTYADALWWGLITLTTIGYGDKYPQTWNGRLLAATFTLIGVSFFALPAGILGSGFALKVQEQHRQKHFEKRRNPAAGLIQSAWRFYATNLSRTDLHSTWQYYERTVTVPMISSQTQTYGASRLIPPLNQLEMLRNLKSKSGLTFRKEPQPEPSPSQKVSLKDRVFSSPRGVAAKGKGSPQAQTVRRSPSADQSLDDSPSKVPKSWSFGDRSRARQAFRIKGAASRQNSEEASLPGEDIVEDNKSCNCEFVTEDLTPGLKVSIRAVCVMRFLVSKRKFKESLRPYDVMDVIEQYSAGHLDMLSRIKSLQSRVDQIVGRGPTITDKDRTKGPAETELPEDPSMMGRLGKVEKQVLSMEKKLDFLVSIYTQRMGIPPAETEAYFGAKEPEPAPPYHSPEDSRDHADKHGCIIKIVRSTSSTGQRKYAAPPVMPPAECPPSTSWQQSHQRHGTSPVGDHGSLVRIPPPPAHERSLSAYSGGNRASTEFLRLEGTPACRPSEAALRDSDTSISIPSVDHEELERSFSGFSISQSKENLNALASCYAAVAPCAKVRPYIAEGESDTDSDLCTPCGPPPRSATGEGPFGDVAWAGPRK
Chain of Potassium voltage-gated channel subfamily KQT member 1 (Homo sapiens) (P51787 whole entry, looked up): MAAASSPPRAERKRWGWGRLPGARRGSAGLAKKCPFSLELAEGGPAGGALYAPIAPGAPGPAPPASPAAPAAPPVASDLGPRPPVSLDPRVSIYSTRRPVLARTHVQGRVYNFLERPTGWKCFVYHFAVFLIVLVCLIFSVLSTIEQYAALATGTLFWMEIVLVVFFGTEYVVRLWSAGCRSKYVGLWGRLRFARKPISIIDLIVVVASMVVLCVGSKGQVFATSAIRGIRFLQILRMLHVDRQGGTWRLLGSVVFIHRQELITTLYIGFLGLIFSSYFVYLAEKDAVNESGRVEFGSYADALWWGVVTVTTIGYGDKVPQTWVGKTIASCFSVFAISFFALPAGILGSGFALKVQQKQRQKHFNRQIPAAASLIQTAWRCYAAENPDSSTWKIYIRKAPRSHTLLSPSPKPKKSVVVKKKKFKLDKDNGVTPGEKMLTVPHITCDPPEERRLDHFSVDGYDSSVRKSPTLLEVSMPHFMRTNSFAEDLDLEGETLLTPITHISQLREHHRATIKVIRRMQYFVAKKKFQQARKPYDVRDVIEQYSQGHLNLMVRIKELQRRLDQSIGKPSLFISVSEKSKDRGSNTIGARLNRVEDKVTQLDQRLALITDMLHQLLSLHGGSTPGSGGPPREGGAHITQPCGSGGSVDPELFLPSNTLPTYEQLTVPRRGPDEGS

With `COc1ccc(OC)c(S(=O)(=O)CC(O)CS(=O)(=O)c2ccccc2)c1` (configuration not stated), the outcome in experiment [1], in experiment [2], in experiment [3] and in experiment [4] was inactive.

Regarding `C=CCn1c(=S)[nH]c2scc(-c3cccs3)c2c1=O`, the activation in experiment [1] is 620% (active). The results for the potentiation in experiment [2] and in experiment [3] were 274% (active) and 554% (active), respectively. Further, the outcome in experiment [4] was inactive.

As for `CCCN1CCC(NC(=S)Nc2cccc(Cl)c2Cl)CC1`, the outcome in experiment [1], in experiment [2], in experiment [3] and in experiment [4] was inactive.

Turning to `COc1ccccc1C(=O)Nc1ccnn1C1CCN(CCCC2CCCC2)CC1`, the outcome in experiment [1], in experiment [2], in experiment [3] and in experiment [4] was inactive.

As for `Cc1ccc(-c2noc(CCC(=O)Nc3ccccc3N3CCN(C)CC3)n2)cc1`, the result in experiment [1], in experiment [2], in experiment [3] and in experiment [4] was inactive.

As for `CCC(C)n1c(=S)[nH]c2c(sc3ccc([N+](=O)[O-])cc32)c1=O` (configuration not stated), the activation in experiment [1] is 764% (active). The potentiation was 342% (active) in experiment [2] and 709% (active) in experiment [3]. For the same compound, the result in experiment [4] was inactive.

For the compound `NC(=NCCCCCCN=C(N)/N=C(\N)Nc1ccc(Cl)cc1)/N=C(\N)Nc1ccc(Cl)cc1`, the activation in experiment [1] is 240% (active) and 259% (active). The potentiation in experiment [2] is 59.5% (active) and 91.5% (active); in experiment [3] it was 183% (active) and 216% (active). Moreover, in experiment [4], the outcome was inactive.

As to `O=C(COc1ccc2ccccc2c1)NNC(=O)[C@@H]1CCCC[C@@H]1C(=O)O`, the result in experiment [1], in experiment [2], in experiment [3] and in experiment [4] was inactive.

Take `Cc1cccc(/C=C2/S/C(=N/N=C3\CC4CCC3(C)C4(C)C)NC2=O)c1` (configuration not stated): the result in experiment [1], in experiment [3] and in experiment [4] was inactive. Also, in experiment [2], the potentiation was 28% (active).

For the compound `COc1ccc(CN(C)C(=O)c2ccc3ccccc3n2)cc1F`, the outcome in experiment [1], in experiment [2], in experiment [3] and in experiment [4] was inactive.

Take `O=C(c1ccccn1)c1ncc(C(F)(F)F)cc1Cl`: the result in experiment [1], in experiment [2], in experiment [3] and in experiment [4] was inactive.

Turning to `COc1cccc(CNC(=O)C2CCN(S(=O)(=O)c3ccc(-n4cnnn4)cc3)CC2)c1`, the outcome in experiment [1], in experiment [2], in experiment [3] and in experiment [4] was inactive.

For the compound `O=c1c2ccccc2sn1-c1ccccc1`, the activation in experiment [1] was 180% (active). Further, the potentiation in experiment [2] is 59% (active); in experiment [3] it was 148% (active). Besides, the result in experiment [4] was inactive.

Turning to `NNc1nc2ccc(Cl)cc2s1`, the outcome in experiment [1], in experiment [2], in experiment [3] and in experiment [4] was inactive.

In the case of `CCOC(=O)c1ccc(Oc2nc(NC(C)(C)C)nc(N(C)C)n2)cc1`, the result in experiment [1], in experiment [2], in experiment [3] and in experiment [4] was inactive.

As for `CCOC(=O)CC1=NS(=O)(=O)c2ccccc2N1`, the outcome in experiment [1], in experiment [2], in experiment [3] and in experiment [4] was inactive.

As for `O=S(=O)(c1cc(F)cc(F)c1)N1CCN(c2ncccn2)CC1`, the outcome in experiment [1], in experiment [2], in experiment [3] and in experiment [4] was inactive.

Regarding `CCOC(=O)NC(=S)Nc1ccc(C(C)(C)C)cc1`, the result in experiment [1], in experiment [3] and in experiment [4] was inactive. Besides, in experiment [2], the potentiation was 20% (active).

For the compound `Nc1c(Cl)cc(C2=NCCn3nc4cc(C(F)(F)F)ccc4c32)cc1Cl`, the result in experiment [1], in experiment [2], in experiment [3] and in experiment [4] was inactive.

With `O=C1c2ccccc2NC(c2ccc(Br)s2)N1O` (configuration not stated), the activation in experiment [1] is 282% (active). Moreover, the results for the potentiation in experiment [2] and in experiment [3] were 57% (active) and 252% (active), respectively. In experiment [4], the result was inactive.

Regarding `COc1ccc2nc(N3C(=O)/C(=C/c4ccccc4)NC3=S)sc2c1`, the activation in experiment [1] was 380% (active). The potentiation was 204% (active) in experiment [2] and 486% (active) in experiment [3]. For the same compound, in experiment [4], the outcome was inactive.

For `Cc1ccc(C)c(N(CC(=O)NC2CCCC2)C(=O)CCC(=O)Nc2nccs2)c1`, the result in experiment [1], in experiment [2], in experiment [3] and in experiment [4] was inactive.

In the case of `O=C(Cc1cccs1)N=Nc1c(O)[nH]c2ccc(Br)cc12`, the outcome in experiment [1], in experiment [2], in experiment [3] and in experiment [4] was inactive.

In the case of `NC(=O)c1cccc(N=Cc2cc(Cl)cc(Cl)c2O)c1`, the activation in experiment [1] was 178% (active). Further, the figures for the potentiation in experiment [2] and in experiment [3] were 25% (active) and 154% (active), respectively. In addition, the result in experiment [4] was inactive.

Consider `CCC(O)(CC)C(=O)NN(C(=O)CCl)c1ccccc1`, for which the result in experiment [1], in experiment [2], in experiment [3] and in experiment [4] was inactive.

`O=C(Nc1ccccc1F)C1C2C=CC3(O2)C1C(=O)N(c1cccnc1)C3C(=O)NC1CCCCC1` (configuration not stated): the result in experiment [1], in experiment [2], in experiment [3] and in experiment [4] was inactive.

As for `CCOc1ccc(NC(=O)CN(C)C(=O)C2CCN(c3ncnc4sc(C)c(C)c34)CC2)cc1OCC`, the outcome in experiment [1], in experiment [2], in experiment [3] and in experiment [4] was inactive.

`Cc1ccc(/C(O)=C/C(=O)C(=O)NC23CC4CC(CC(C4)C2)C3)cc1`: in experiment [1], the activation was 284% (active). Also, the values for the potentiation in experiment [2] and in experiment [3] were 167% (active) and 367% (active), respectively. For the same compound, in experiment [4], the result was inactive.
